Test results from ChEMBL document CHEMBL2406967, “Contribution of Cage-Shaped Structure of Physalins to Their Mode of Action in Inhibition of NF-κB Activation” (ACS Med Chem Lett, 2013).
Active and inactive are the calls of the source. The calls are words filed in the database; no cut-off is given here.

Legend:
[1] = Inhibition of TNFalpha-induced NF-kappaB activation (unknown origin) expressed in human HeLa cells pretreated 30 mins before TNFalpha addition after 7 hrs by luciferase reporter gene assay; type: cell-based
Summary of the method: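 HeLa cells stably transfected with an NF-κB reporter construct, stimulated with TNF-α; IC50 values are means of three independent experiments, with standard deviation.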

HeLa [2] = assay: Inhibition of NF-kappaB (unknown origin) expressed in human HeLa cells assessed as inhibition of TNFalpha-induced RelA nuclear translocation pretreated 30 mins before TNFalpha addition measured after 15 mins by Western blot analysis
[3] = target: T1, NF-kappa-B inhibitor alpha (Homo sapiens) (UniProt P25963); assay: Inhibition of TNFalpha-induced IkappaBalpha (unknown origin) degradation expressed in human HeLa cells at 50 uM pretreated […] before TNFalpha addition […] by ELISA; type: cell-based
T1 sequence (whole entry): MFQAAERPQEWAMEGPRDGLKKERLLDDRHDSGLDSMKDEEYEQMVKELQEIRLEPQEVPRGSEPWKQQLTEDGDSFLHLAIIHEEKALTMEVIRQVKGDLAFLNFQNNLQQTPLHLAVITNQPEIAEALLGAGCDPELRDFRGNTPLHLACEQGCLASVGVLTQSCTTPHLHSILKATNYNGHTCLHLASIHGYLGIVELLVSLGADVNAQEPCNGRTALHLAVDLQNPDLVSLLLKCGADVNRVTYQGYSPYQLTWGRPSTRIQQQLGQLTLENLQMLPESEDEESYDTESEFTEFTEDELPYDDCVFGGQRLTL

HeLa [4] = assay: Inhibition of NF-kappaB (unknown origin) expressed in human HeLa cells assessed as inhibition of TNFalpha-induced p50 nuclear translocation pretreated 30 mins before TNFalpha addition measured after 15 mins by Western blot analysis
HeLa [5] = assay: Ratio of IC50 for TNFalpha-induced NF-kappaB (unknown origin) activation expressed in human HeLa cells to IC50 for TNFalpha-induced IkappaBalpha (unknown origin) phosphorylation expressed in human HeLa cells; type: cell-based
HeLa [6] = assay: Inhibition of NF-kappaB (unknown origin) expressed in human HeLa cells assessed as inhibition of TNFalpha-induced DNA binding of p50 pretreated 30 mins before TNFalpha addition measured after 30 mins by EMSA
HeLa [7] = assay: Inhibition of NF-kappaB (unknown origin) expressed in human HeLa cells assessed as inhibition of TNFalpha-induced DNA binding of RelA pretreated 30 mins before TNFalpha addition measured after 30 mins by EMSA
HeLa [8] = assay: Inhibition of NF-kappaB (unknown origin) expressed in human HeLa cells assessed as inhibition of TNFalpha-induced RelA nuclear translocation at 100 uM […] by Western blot analysis; type: cell-based
Summary of the method: (§1)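 HeLa cells pretreated 30 min with a range of compound concentrations or DMSO, then stimulated with TNF-α (50 ng/mL) for 15 min. Cytoplasmic and nuclear fractions were immunoblotted for RelA and p50. Tubulin marked the cytoplasmic fraction and PARP the nuclear fraction.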

HeLa [9] = assay: Inhibition of NF-kappaB (unknown origin) expressed in human HeLa cells assessed as inhibition of TNFalpha-induced p50 nuclear translocation at 100 uM […] by Western blot analysis; type: cell-based; summary of the method: as §1

SMILES | IC50 [1] | inhibition [3] | further results
CC1=C(C)C(=O)O[C@@H]([C@](C)(O)[C@H]2CC[C@@]3(O)[C@@H]4CC=C5CC=CC(=O)[C@]5(C)[C@H]4CC[C@]23C)C1 | 20.7 µM | – | –
C=C1C(=O)O[C@@H]2C[C@@]1(C)[C@@H]1C(=O)[C@]3(O)O[C@]14[C@@]2(C)OC(=O)[C@@]4(O)CC[C@H]1[C@H]3CC=C2CC=CC(=O)[C@@]21C | 6.54 µM | 0.8% | inhibition (HeLa [2]): Dose-dependent effect; inhibition (HeLa [4]): Dose-dependent effect
C[C@H]1C(=O)OC[C@H]1C[C@@H](O)[C@](C)(O)[C@]1(O)CC[C@@]2(O)[C@@H]3CC=C4CC=CC(=O)[C@]4(C)[C@H]3CC[C@]12C | 33.2 µM | – | –
C[C@H]1C(=O)OC[C@H]1C[C@@H](O)[C@](C)(O)[C@@]1(O)CC[C@@]2(O)[C@@H]3CC=C4CC=CC(=O)[C@]4(C)[C@H]3CC[C@]12C | 32.4 µM | – | –
C[C@]12C(=O)C=CCC1=CC[C@@H]1[C@@H]2CC[C@]2(O)C(=O)O[C@@]3(C)[C@H]4C[C@]5(C)[C@@H](CO[C@@]16O[C@@]32[C@H]5C6=O)C(=O)O4 [PHYSALIN B] | 6.07 µM | 7% | inhibition (HeLa [2]): Dose-dependent effect; inhibition (HeLa [6]): Dose-dependent effect; inhibition (HeLa [4]): Dose-dependent effect; inhibition (HeLa [7]): Dose-dependent effect
C[C@@]12C[C@H]3OC(=O)[C@@H]1CO[C@]14O[C@]5([C@H]2C1=O)[C@@](O)(CC[C@H]1[C@H]4C[C@H]2O[C@]24CC=CC(=O)[C@]14C)C(=O)O[C@@]35C [PHYSALIN F] | 2.53 µM | 45.2% | Ratio IC50 (HeLa [5]): 10
C[C@@]12C[C@H]3OC(=O)[C@@H]1CO[C@@]14O[C@]5(C2C1=O)[C@@](O)(CC[C@H]1[C@H]4C[C@@H]2O[C@@]24CC=CC(=O)[C@]14C)C(=O)O[C@@]35C [PHYSALIN J] | 36.2 µM | – | –
CC1=C(C)C(=O)O[C@@H]([C@](C)(O)[C@]2(O)CC[C@@]3(O)[C@@H]4C[C@H]5O[C@]56CC=CC(=O)[C@]6(C)[C@H]4CC[C@]23C)C1 [WITHANOLIDE E] | 0.98 µM | 46.8% | Ratio IC50 (HeLa [5]): 10
CC1=C(C)C(=O)O[C@@H]([C@](C)(O)[C@]2(O)CC[C@@]3(O)[C@@H]4CC=C5CC=CC(=O)[C@]5(C)[C@H]4CC[C@]23C)C1 [WITHANOLIDE F] | 2 µM | – | inhibition (HeLa [8]): Active; inhibition (HeLa [6]): Dose-dependent effect; inhibition (HeLa [9]): Active; inhibition (HeLa [7]): Dose-dependent effect

The next lines start with results.

IC50 [1] | SMILES | inhibition [3] | further results
20.8 µM | CC1=C(C)C(=O)O[C@@H]([C@](C)(O)C2=CC[C@@]3(O)[C@@H]4CC=C5CC=CC(=O)[C@]5(C)[C@H]4CC[C@]23C)C1 | – | –
11.4 µM | C[C@]12C(=O)C=CCC1=C[C@@H](O)[C@@H]1[C@@H]2CC[C@@]2(O)C(=O)O[C@@]3(C)[C@H]4C[C@]5(C)[C@@H](CO[C@@]16O[C@]23[C@H]5C6=O)C(=O)O4 | -3.8% | –
> 50 µM | C[C@]12C(=O)C=CCC1=CC[C@@H]1[C@@H]2CC[C@]2(O)C(=O)O[C@@]3(C)[C@H]4C[C@@](C)([C@@H]5C(=O)[C@]1(O)O[C@@]532)[C@](C)(O)C(=O)O4 | – | –
104 µM | C#C[C@]12O[C@H]3OC[C@H]4C(=O)O[C@H](C[C@@]4(C)[C@@H]1C3=O)[C@]2(C)O | – | –
> 200 µM | C[C@@]12C[C@H]3OC(=O)[C@@H]1CO[C@@H]1O[C@@]4([C@H](O)C(=O)O[C@@]34C)[C@H]2C1=O | – | –
> 200 µM | CC(=O)O[C@@H]1C(=O)O[C@@]2(C)[C@H]3C[C@]4(C)[C@@H](CO[C@@H]5O[C@]12[C@H]4C5=O)C(=O)O3 | – | –
43.6 µM | C[C@@]12C[C@H]3OC(=O)[C@@H]1CO[C@@H]1O[C@@]4([C@H](OCc5ccccc5)C(=O)O[C@@]34C)[C@H]2C1=O | – | –
85.8 µM | C=C1C(=O)O[C@@H]2C[C@@]1(C)[C@@H]1C(=O)[C@@H](O)O[C@@]13[C@H](OCc1ccccc1)C(=O)O[C@@]23C | – | –
4.38 µM | C[C@@]12C[C@H]3OC(=O)[C@]1(O)CO[C@]14O[C@@]5([C@H]2C1=O)[C@@]3(C)OC(=O)[C@@]5(O)CC[C@H]1[C@H]4C[C@H]2O[C@]23CC=CC(=O)[C@]13C [25-HYDROXY PHYSALIN F] | 29% | Ratio IC50 (HeLa [5]): 10
> 50 µM | C[C@@]12C[C@H]3OC(=O)[C@]1(O)CO[C@]14O[C@@]5([C@H]2C1=O)[C@@]3(C)OC(=O)[C@@]5(O)CC[C@H]1[C@H]4C[C@@H]2O[C@@]23CC=CC(=O)[C@]13C [25-HYDROXY PHYSALIN J] | – | –
22.7 µM | C=C1C(=O)O[C@@H]2C[C@@]1(C)[C@@H]1C(=O)[C@]3(O)O[C@]14[C@@]2(C)OC(=O)[C@@]4(O)CC[C@H]1[C@H]3[C@H](O)C=C2CC=CC(=O)[C@@]21C [PHYSALIN A] | -3.4% | –
> 50 µM | C[C@@H]1C(=O)O[C@@H]2C[C@@]1(C)[C@@H]1C(=O)[C@]3(O)O[C@]14[C@@]2(C)OC(=O)[C@@]4(O)CC[C@H]1[C@H]3[C@H](O)C=C2CC=CC(=O)[C@@]21C [PHYSALIN O] | – | –
